Measured values collected from several papers.
Each line is one published result; the experiments were not run side by side.
Matrix: plasma

The Cmax of `FC(F)(F)c1ccc(CNc2ccc(Cc3c[nH]c4ncc(Cl)cc34)cn2)cn1` is reported as 8730 ng/mL (human; oral; 1200 mg; multiple doses, patients).
The Cmax of `NC(=O)c1cnc2[nH]ccc2c1N[C@@H]1[C@@H]2CC3C[C@H]1C[C@@](O)(C3)C2` is reported as 256 ng/mL (human; oral; 100 mg twice daily; multiple doses, patients).
`CNCc1ccc(-c2[nH]c3cc(F)cc4c3c2CCNC4=O)cc1` has a Cmax of 2650 ng/mL (human; oral; 600 mg; multiple doses, twice daily, steady state).
`CCCCC1=NC2(CCCC2)C(=O)N1Cc1ccc(-c2ccccc2S(=O)(=O)Nc2noc(C)c2C)c(COCC)c1` gave a Cmax of 6280 ng/mL (human; oral; 200 mg; single dose, fed, healthy volunteers).
The Cmax of `CO[C@H]1CC[C@H](N2C(=O)CNc3ncc(-c4ccc(C(C)(C)O)nc4)nc32)CC1` is reported as 97.4 ng/mL (human; oral; 15 mg; patients).
The Cmax of `COc1ccc([C@@H]2CN(C(=O)[C@@H](O)CO)C[C@@]2(C)[C@@H](C)O)cc1OC1CN(c2ccc(C)cn2)C1` is reported as 669 ng/mL (human; oral; 30 mg; single dose, healthy volunteers).
`CS(=O)(=O)CCNCc1ccc(-c2ccc3ncnc(Nc4ccc(OCc5cccc(F)c5)c(Cl)c4)c3c2)o1` gave a Cmax of 2370 ng/mL (human; oral; 500 mg; multiple doses, twice daily, steady state, patients).
For `CCn1c(=O)c(-c2cc(NC(=O)Nc3ccccc3)c(F)cc2Br)cc2cnc(NC)cc21`, the Cmax was 525 ng/mL (human; oral; 200 mg; single dose, patients).
`CCc1nc2c(C)cc(N3CCN(CC(=O)N4CC(O)C4)CC3)cn2c1N(C)c1nc(-c2ccc(F)cc2)c(C#N)s1` has a Cmax of 3300 ng/mL (human; oral; 300 mg; fed, healthy volunteers).
`CC(C)n1cc(C#N)c2cc(-n3cc(C(=O)O)cn3)ccc21` gave a Cmax of 8770 ng/mL (human; oral; 200 mg; single dose, fasted, healthy volunteers).
`COCCOc1cnc2ccn([C@H](C)c3nnc4c(F)cc(-c5cnn(C)c5)cn34)c(=O)c2c1` has a Cmax of 2300 ng/mL (human; oral; 100 mg; multiple doses, once daily, patients).
With `Cn1c(=O)oc2ccc(-c3ccc(C[C@@H](C#N)NC(=O)[C@@H]4CNCCCO4)cc3)cc21` the Cmax was 202 nM (male human; oral; 15 mg; single dose, healthy volunteers).
The Cmax of `CCOc1ccc(Cc2cc([C@@H]3S[C@H](CO)[C@@H](O)[C@H](O)[C@H]3O)c(OC)cc2C)cc1` is reported as 208 ng/mL (male human; oral; 5 mg; single dose, fasted, healthy volunteers).
With `Cn1cc(-c2ccc(S(=O)(=O)[C@@H]3C[C@@H](C(=O)NC4(C#N)CC4)N(C(=O)C4(C(F)(F)F)CC4)C3)c(C(F)(F)F)c2)cn1` the Cmax was 946 ng/mL (human; oral; 100 mg; single dose, fed).
The Cmax of `O=C(Nc1c(Cl)cncc1Cl)c1ccc(OC(F)F)c(OCC2CC2)c1` is reported as 11.4 ng/mL (human; oral; 0.375 mg; multiple doses, once daily, steady state).
With `COc1cc(C(=O)NC2CCN(C)CC2)c(F)cc1Nc1ncc(C(F)(F)F)c(Oc2cccc3c2C(=O)N(C)C3)n1` the Cmax was 44.8 nM (human; oral; 10 mg; single dose, patients).
`CC(C)(C(=O)N1CCOc2c(C#N)cncc2C1)C(F)F` gave a Cmax of 116 ng/mL (human; oral; 10 mg; single dose, fasted, healthy volunteers).
With `C[C@@]1(c2cc(NC(=O)c3ccc(C#N)cn3)ccc2F)C=CSC(N)=N1` the Cmax was 17.2 ng/mL (human; oral; 3 mg; single dose).
The Cmax of `CO[C@H]1/C=C\C=C(/C)C(=O)NC2=CC(=O)C(NCCN(C)C)=C(C[C@@H](C)C[C@H](OC)[C@H](O)[C@@H](C)/C=C(\C)[C@@H]1OC(N)=O)C2=O` is reported as 443 ng/mL (human; intravenous; 27 mg/m²; patients, infusion).
With `CCO[C@H]1CCN(Cc2c(OC)cc(C)c3[nH]ccc23)[C@H](c2ccc(C(=O)O)cc2)C1` the Cmax was 1800 ng/mL (human; oral; 50 mg; multiple doses, twice daily, patients).
